CHOP inhibitor: inhibitors of CHOP promoter induction, primary screen, cell-based, unfolded protein response, luciferase reporter | CHO-K1 CHOP-promoter luciferase, tunicamycin-induced, 15-18 h | inhibition, % at 10 µM | hit rate 3.8% among 220,000 | AID 2732, 2010;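 active means compounds that reduced the stress-induced luciferase reporter signal by more than about 70% of percent inhibition, limit read from the data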;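 further: 0% = tunicamycin plus vehicle and 100% = wells without tunicamycin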
V-ATPase pHluor: regulators of yeast V-ATPase proton pumping, primary screen, pHLuorin cytosolic pH fluorescence; S. cerevisiae; response, % at 10 µM; hit rate 0.37% among 350,000; AID 504577, 2011; in the data active means response mostly above about 7.3%, no sharp cut-off; inactive means mostly below about 5.4%; further: actives read high
CHOP UPR activ: activators of apoptotic CHOP UPR arm, primary screen, cell-based, CHO-CHOP luciferase reporter, luminescence, uHTS | UPR activation; percent of tunicamycin response over DMSO baseline | activation, % at 10 µM | hit rate 0.34% among 330,000 | AID 449763, 2010;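 active means at 10 µM dose, activation of 40% or more, normalized to positive control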;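 further: 100% = tunicamycin at 10 µg/mL and 0% = DMSO alone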
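Test system: CHO-CHOP cells, stable luciferase reporter of PERK-eIF2a-CHOP signalling | Quantity: 500 CHO-CHOP cells per well | Buffer or medium: F12 plus 10% serum | Compound dosing: 10 µM single point, 0.5% DMSO | Schedule: 6 h compound treatment, 37 °C | Signal: Luciferase luminescence | Control set: Tunicamycin high control, DMSO low control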
XBP1 UPR activ: activators of adaptive XBP1 UPR arm, primary screen, cell-based, CHO-XBP1 luciferase reporter, luminescence, uHTS; hit rate 0.33% among 330,000; IRE1-XBP1 UPR activation; percent of tunicamycin response, DMSO as zero; AID 463104, 2010; activation, % at 20 µM;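 active means versus positive control, 20 µM dose yields 30% or more activation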;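 further: 100% = tunicamycin at 10 µg/mL and 0% = DMSO only wells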
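Material: CHO cell line with stable XBP1 luciferase reporter; buffer or medium: F12 medium containing 10% fetal bovine serum; compound: single point, 20 µM final compound, 1% DMSO; incubation: 6 h treatment, 37 °C; measured by: glow luminescence from Steady-Glo reagent; evaluation: activation, % of tunicamycin; control set: tunicamycin high, DMSO low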
TbMetRS inhib: T. brucei MetRS inhibitors, primary screen, biochemical, luminescence; purified T. brucei MetRS, ATP depletion, Kinase-Glo luminescence; inhibition, % at 11.9 µM; hit rate 0.4% among 360,000; AID 624268, 2012;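 active means inhibition above a per-plate cutoff of the control wells' mean inhibition plus 3 SD, cut at about 5.5% in these data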;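 further: 0% = DMSO wells median and 100% = median of wells with control inhibitor compound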
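Test system – parasite MetRS enzyme · Reagent – substrates ATP, L-methionine and bulk Escherichia coli tRNA · Doses – 11.9 µM compound single dose, 0.9% DMSO · Times – 15 min enzyme-compound preincubation, 2 h reaction, 10 min detection, 25 °C · Signal – Kinase-Glo luminescence, ATP depletion format · Controls – DMSO-only wells as low control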
CHOP inh conf: retest of CHOP induction inhibitors, confirmation, cell-based. shares compounds with CHOP inhibitor. CHO-CHOP promoter luciferase reporter, tunicamycin-induced, luminescence. inhibition, % at 10 µM. hit rate 45% among 2,100;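 active means mean of three repeat readings of reporter signal inhibition above a set limit, cut at about 70% in these data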;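 further: 0% = tunicamycin plus vehicle and 100% = wells lacking tunicamycin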
UPR CHOP confirm: activators of apoptotic CHOP UPR arm, confirmation, cell-based, CHO-CHOP luciferase reporter, single concentration; shares compounds with CHOP UPR activ; CHO-CHOP cells, CHOP-luciferase reporter luminescence; percent of tunicamycin response, DMSO as zero; activation, % at 10 µM; hit rate 64% among 1,000; in the data active means activation above about 33%;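 further: 0% = DMSO wells and 100% = tunicamycin 10 µg/mL wells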
UPR XBP1 confirm: IRE1-XBP1 UPR arm activators, confirmation, cell-based, CHO-XBP1 luciferase reporter, luminescence, single concentration; shares compounds with XBP1 UPR activ; activation, % at 20 µM; hit rate 63% among 1,000; AID 485299, 2010;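 active means reporter signal at least 30% of the positive control's activation in two or more of four replicate wells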;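 further: plate controls were DMSO negative control for no effect and tunicamycin 10 µg/mL positive control for full effect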
VATPase regulator: yeast V-ATPase proton pumping modulators, confirmation, S. cerevisiae, pH-sensitive GFP, second cherry-pick; shares compounds with V-ATPase pHluor; S. cerevisiae pHLuorin cytosolic pH, V-ATPase proton transport; response, % at 10 µM; hit rate 2% among 980; AID 602197, 2012; in the data active means response above about 24%;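 further: plate controls were vehicle wells for no effect and positive control wells for full effect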
The depositor's hits bear a star; . = not tested or not shown. Many of the other results were omitted from the sample, so hits are more common in it than they were.

SMILES	CHOP inhibitor	V-ATPase pHluor	CHOP UPR activ	XBP1 UPR activ	TbMetRS inhib	UPR CHOP confirm	others
O=C1NC(=O)N(c2ccccc2)C(=O)/C1=C/C=C/c1ccco1	-15	0	62*	-5	0	256*
C1CC2NCCC3NCCC(N1)N32 (centres undefined)	25	1	-2	3	0	.
O=C(COc1ccc(Br)cc1)N1CCN(C2CCCC2)CC1	-26	-2	1	0	-2	.
CN1C(=O)NC(=O)/C(=C\C=C\c2ccccc2[N+](=O)[O-])C1=O	99*	.	203*	-6	.	263*	CHOP inh conf=-27
Nc1ncnc2c1ncn2[C@@H]1O[C@H](COP(=O)(O)CP(=O)(O)OP(=O)(O)O)[C@H](O)C1O (some centres undefined)	15	.	.	.	.	.
COc1ccc(N2C(=O)/C(=C/c3ccc(C)o3)C(=O)NC2=S)cc1	.	11*	433*	-1	1	-9	VATPase regulator=82*
C/C(=C\c1ccc(N(C)C)cc1)[N+](=O)[O-]	-10	0	224*	-1	0	150*
O=C1NC(=O)N(Cc2ccccc2Cl)C(=O)/C1=C/c1cccs1	106*	1	52*	47*	0	50*	CHOP inh conf=-30;UPR XBP1 confirm=74*
NC(CP(=O)(O)O)C(=O)O (centres undefined)	-25	.	.	.	.	.
NC(CCCCCP(=O)(O)O)C(=O)O (centres undefined)	-19	.	.	.	.	.
C=CCN1C(=O)NC(=O)/C(=C/C=C/c2ccccc2)C1=O	15	8	.	.	0	.
NCC(CP(=O)(O)O)c1ccc(Cl)cc1 (centres undefined)	-6	.	.	.	.	.
CCCC[C@@H](C)C[C@@H](C)C(=O)N(C)[C@@H](CC(C)C)C(=O)N[C@H](C(=O)N(C)[C@H](C(=O)N1C[C@@H](O)C[C@H]1C(=O)N1C(=O)C=C[C@@H]1C)C(C)C)C(C)OC(C)=O (some centres undefined)	.	-3	73*	51*	0	46*	UPR XBP1 confirm=74*
O=C1NC(=O)C(=Cc2ccc(-c3ccc(Cl)cc3)o2)C(=O)N1	.	6	71*	0	0	75*
COCCCNC(=O)c1c(N)n(Cc2ccco2)c2nc3ccccc3nc12	6	0	1	6	0	.
CCOP(=S)(OCC)N1CC1	.	2	.	.	0	.
CC1Cc2cc3c(cc2C(c2ccc(N)cc2)=NN1)OCO3 (centres undefined)	-20	.	.	.	.	.
CN1CSC(=S)N(C)C1	-27	7	40*	-2	-1	30
O=C(Nc1ccc(OC(=O)N2CCCCC2)cc1)N1CCOCC1	47	-5	-4	-6	-1	.
CC(=O)OCC1=C(C(=O)[O-])N2C(=O)[C@@H](NC(=O)CCC[C@@H](N)C(=O)[O-])[C@H]2SC1.[Zn+2]	-15	.	.	.	.	.
CCCCCCn1c(O)c(C=NC2CCCCC2N)c(=O)[nH]c1=O (centres undefined)	68	.	-1	30*	.	.	UPR XBP1 confirm=14
CCN(CC)c1ccc(C=C2C(=O)NC(=S)NC2=O)cc1	-11	6	222*	0	0	135*
Cc1nc(-c2ccc(-c3ccc(C(=O)N4CCc5cc6c(cc54)C4(CCN(C)CC4)CO6)cc3)c(C)c2)no1	17	.	.	.	.	.
C=CCN1C[C@@H](C)N([C@H](c2ccc(C(=O)N(CC)CC)cc2)c2cccc(OC)c2)C[C@@H]1C	-16	.	.	.	.	.
C=CCN1C(=O)/C(=C/c2ccc(Br)s2)C(=O)NC1=S	.	5	2	-8	0	.
SMILES	CHOP inhibitor	V-ATPase pHluor	CHOP UPR activ	XBP1 UPR activ	TbMetRS inhib	UPR CHOP confirm	others
O=c1[nH]c(O)c(/C=C2/C=CC(c3cc(Cl)ccc3Cl)=N2)c(=O)[nH]1	103*	-1	13	68*	1	.	CHOP inh conf=46;UPR XBP1 confirm=111*
COCCCn1c(N)c(C(=O)OCCOC)c2nc3ccccc3nc21	-19	-1	0	3	0	.
Cc1ccc(C[n+]2c(-c3ccc(C)cc3)cc(-c3ccc(C)cc3)cc2-c2ccc(C)cc2)cc1	.	-4	77*	42*	0	238*	UPR XBP1 confirm=19
Cc1cccc(N2C(=O)NC(=O)/C(=C\c3cccn3-c3ccc(Cl)cc3)C2=O)c1	35	2	419*	-3	0	22
COc1cc(CN2CCN(c3cc(C)ccc3C)CC2)ccc1O	-11	-2	393*	14	-1	152*
NC(N)=N/N=C/c1ccc(N(c2ccccc2)c2ccccc2)cc1	.	2	74*	62*	-1	31	UPR XBP1 confirm=3
O=C(COc1ccc2ccccc2c1)N1CCN(Cc2c[nH]c3ccccc23)CC1	-149	1	76*	20	0	43*
O=C(NCCCN1CC1)Nc1cccc2ccccc12	.	3	.	.	-1	.
O=C1NC(=O)N(Cc2ccccc2)C(=O)/C1=C\C=C\c1ccco1	91*	0	161*	-1	0	186*
C=CCN1C(=O)/C(=C/c2ccc3c(c2)CCCN3CCC)C(=O)NC1=S	15	-5	95*	-1	0	164*
O=C1NC(=O)C(=Cc2cn(CCOc3ccc4c(c3)OCO4)c3ccccc23)C(=O)N1	99*	-6	11	31*	0	.	CHOP inh conf=-13;UPR XBP1 confirm=79*
CCCCCCn1c(=O)c(C(=O)Nc2ncccc2C)c(O)c2ccccc21	.	-1	61*	36*	-1	27
CN[C@@H](C)[C@H](O)c1ccccc1	13	.	.	.	.	.
CC12CN3CCN(C1)CC(C)(C3)C2=NN	6	2	2	-1	0	.
CN(C)c1ccc(C=C2C(=O)NC(=S)NC2=O)cc1	.	3	.	.	0	.
CC1CCC/C=C/C2CC(O)CC2C(O)/C=C/C(=O)O1 (centres undefined)	14	-2	123*	18	-2	103*
O=C(O)[C@@H]1CCN1	6	.	.	.	.	.
C=C(C)C(Cc1c(OC)ccc(C(=O)/C=C/c2ccc(O)cc2)c1O)OO (centres undefined)	.	6	47*	2	0	19

High-throughput results: PubChem BioAssay, several laboratories
